Data from ChEMBL document CHEMBL3112476, “Inhibition of IκB kinase-β and IκB kinase-α by heterocyclic adamantyl arotinoids” (Bioorg Med Chem, 2014).

What was measured:
[1] = target: T1, Retinoic acid receptor RXR-alpha (Homo sapiens) (UniProt P19793); experiment: Agonist activity at recombinant GST-tagged RXRalpha LBD (unknown origin) assessed as induction of biotinylated SRC-1-676-700 coactivator recruitment after 4 hrs by TR-FRET assay
T1 sequence (whole entry): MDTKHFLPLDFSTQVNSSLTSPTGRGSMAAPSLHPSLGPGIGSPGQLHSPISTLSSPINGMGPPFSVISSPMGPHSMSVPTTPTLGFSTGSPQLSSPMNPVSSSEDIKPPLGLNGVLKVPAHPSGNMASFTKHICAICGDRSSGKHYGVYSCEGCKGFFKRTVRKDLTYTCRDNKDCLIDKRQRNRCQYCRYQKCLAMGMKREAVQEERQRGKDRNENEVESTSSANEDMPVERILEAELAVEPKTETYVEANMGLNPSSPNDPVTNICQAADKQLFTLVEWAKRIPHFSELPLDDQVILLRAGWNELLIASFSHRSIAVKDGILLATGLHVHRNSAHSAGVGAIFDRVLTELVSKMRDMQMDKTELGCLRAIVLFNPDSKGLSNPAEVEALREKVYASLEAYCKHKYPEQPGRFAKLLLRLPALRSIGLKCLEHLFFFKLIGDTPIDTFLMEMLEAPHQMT
Method in brief: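 5 nM GST-RXRα LBD was incubated with 150 nM biotin-SRC-1 676-700 peptide at room temperature in binding buffer (25 mM Hepes pH 7.4, 100 mM NaCl, 0.025% BSA, 5% glycerol, 0.005% Tween-20, 2.5 mM DTT; ≤1% DMSO). Detection used 2 nM Eu-anti-GST plus 37.5 nM streptavidin-allophycocyanin. The 665/615 nm ratio was read at 4 h and expressed as Delta F% versus no-receptor control.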

[2] = target: T1, Retinoic acid receptor RXR-alpha (Homo sapiens); experiment: Agonist activity at recombinant GST-tagged RXRalpha LBD (unknown origin) assessed as induction of fluorescein labeled D22 coactivator recruitment after 4 hrs by TR-FRET assay
Method in brief: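 5 nM GST-RXRα LBD was incubated with 150 nM fluorescein-D22 peptide at room temperature in Hepes pH 7.4 binding buffer (≤1% DMSO), with 2 nM Tb-anti-GST antibody. The 520/495 nm TR-FRET ratio was read after 4 h and reported as Delta F% relative to samples lacking receptor.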

[3] = target: T1, Retinoic acid receptor RXR-alpha (Homo sapiens); experiment: Agonist activity at Gal4-fused RXRalpha (unknown origin) transfected in HEK293 cells assessed as induction of transcriptional activity at 4 uM after 24 hrs by luciferase/beta-galactosidase reporter gene assay relative to CD3254; format: cell-based
Method in brief: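 Gal4-RARα or Gal4-RXRα (10 ng) plus 2 ng β-galactosidase vector, calcium phosphate transfection into HEK-293 cells carrying a 5×UAS luciferase reporter. After 16 h, cells were washed and given 5% charcoal-treated FBS medium, then rested 2 h. Stimulation was with 4 µM compound or 0.1% DMSO; controls were 1 µM atRA (RARα) or 1 µM CD3254 (RXRα). Harvest was at 6 h (RARα) or 24 h (RXRα). Luciferase/β-gal ratio was expressed as fold over unstimulated cells. Data: 2 experiments, triplicate.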

Row | Compound | Activity [1] | Activity [2] | max activation [3] [%]
1 | Cc1cc(O)c(C23CC4CC(CC(C4)C2)C3)cc1-c1ccc(/C=C/C(=O)O)cc1Cl | Dose-dependent effect | Dose-dependent effect | 
2 | COCCOCOc1cc(C)c(-c2ccc(CC(=O)O)cc2Cl)cc1C12CC3CC(CC(C3)C1)C2 | Dose-dependent effect | Dose-dependent effect | 
3 | COCCOCOc1cc(C)c(-c2ccc(/C=C/C(=O)O)cc2Cl)cc1C12CC3CC(CC(C3)C1)C2 | Dose-dependent effect | Dose-dependent effect | 
4 | COCCOCOc1ccc(-c2ncc(-c3ccc(C(=O)O)cc3)s2)cc1C12CC3CC(CC(C3)C1)C2 |  |  | 21
5 | COCCOCOc1cc(C)c(-c2ccc3cc(C(=O)O)ccc3c2Cl)cc1C12CC3CC(CC(C3)C1)C2 | Dose-dependent effect | Dose-dependent effect | 
